Bioassay records from PubChem.
Compounds with a hit are over-represented: about 1.6% of the library has one in this group of screens.
TRAIL sens C8 – caspase-8 TRAIL sensitization | NB7+C8 cells + TRAIL, ATPlite viability luminescence | inhibition (viability loss, TRAIL sensitization), % at 10 µM | 1% of 360,000 active;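 active means compounds causing at least 50% loss of cell viability in the single-dose screen, relative to plate controls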
FLuc inhib CS – inhibits firefly luciferase, flagging false hits in luciferase inhibition screens. P08659. ATPLite firefly luciferase biochemical luminescence, 10 min. inhibition, % at 10 µM. 1.5% of 200,000 active;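 active means inhibition above about 50% when tested at 10 µM, limit read from the data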
Target sequence (P08659 whole entry, looked up): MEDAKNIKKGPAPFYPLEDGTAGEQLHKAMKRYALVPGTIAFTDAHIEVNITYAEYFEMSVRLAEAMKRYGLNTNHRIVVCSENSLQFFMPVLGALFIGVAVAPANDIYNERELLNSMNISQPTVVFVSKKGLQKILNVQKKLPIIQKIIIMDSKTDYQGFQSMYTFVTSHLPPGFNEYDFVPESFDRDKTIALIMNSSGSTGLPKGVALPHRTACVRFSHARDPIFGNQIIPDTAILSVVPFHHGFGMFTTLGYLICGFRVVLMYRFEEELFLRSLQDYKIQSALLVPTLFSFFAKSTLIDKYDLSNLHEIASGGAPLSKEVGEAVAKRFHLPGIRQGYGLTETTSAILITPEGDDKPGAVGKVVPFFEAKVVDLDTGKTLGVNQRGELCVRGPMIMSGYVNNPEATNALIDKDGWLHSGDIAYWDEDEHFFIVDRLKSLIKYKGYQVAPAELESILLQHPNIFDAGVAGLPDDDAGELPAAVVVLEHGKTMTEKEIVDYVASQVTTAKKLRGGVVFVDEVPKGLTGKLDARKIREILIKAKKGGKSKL
PPC-1+TRAIL kill – compounds killing PPC-1 cancer cells with TRAIL present (potentiator screen, no TRAIL-free arm) | PPC-1 cells + TRAIL, ATPLite viability luminescence | cell killing (% activity), % at 4 µM or 5 µM | 0.41% of 220,000 active | AID 1443;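 active means cell killing above 50% in the first pass at 4 µM, then a duplicate retest at 5 µM averaging 50% or more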;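 further: plate controls were cells with TRAIL plus DMSO for no effect and medium-only wells lacking cells for full effect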
FLuc stim CS – affects firefly luciferase, flagging false hits in luciferase stimulation screens. P08659. ATPlite luciferase biochemical, luminescence, 10 min; 0 = ATP-free wells, 1 = DMSO control. activation factor at 10 µM. 200,000 tested, under 10 active. AID 1027;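 active means luciferase activation factor, scaled between plate controls, of at least 2 with compound at 10 µM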
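assay system = Luciferase/luciferin detection reagent, cell-free biochemical luciferase assay | also added = ATP substrate | times = 10 min post-reagent at room temperature | measured by = luminescence from luciferase reaction | measure = luciferase activation, seen as luminescence increase over controls | benchmarks = low control with PBS replacing ATP, high control enzyme plus ATP without compound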
Starred values were filed as active, the others as inactive.

What do the screens show for `COc1ccc(NC(=O)C2CC2(Cl)Cl)cc1S(=O)(=O)N1CCCCC1` (centres undefined)?
TRAIL sens C8: -6

What do the screens show for `O=c1[nH]c(=O)n2c(c1-c1ccccc1)OC(CBr)C2` (centres undefined)?
TRAIL sens C8: -14

Results for CN(C)S(=O)(=O)c1ccc2nc(NC(=O)c3cccs3)sc2c1 ?
TRAIL sens C8: 47; FLuc inhib CS: 64*; PPC-1+TRAIL kill: 49; FLuc stim CS: 0.4

How did COCc1c(C(=O)Nc2nc(C)cs2)oc2ccccc12 do in these assays?
TRAIL sens C8: -9; FLuc inhib CS: 5; PPC-1+TRAIL kill: 0; FLuc stim CS: 0.9

What do the screens show for `CC(NC(=O)Cc1ccc(S(=O)(=O)N2CCOCC2)s1)c1ccc(Cl)c(Cl)c1` (centres undefined)?
TRAIL sens C8: 7

How did Cc1nnc(NC2=NCCC2)o1 do in these assays?
TRAIL sens C8: -6; FLuc inhib CS: 0; PPC-1+TRAIL kill: 3; FLuc stim CS: 1

How did CC(=O)c1cccc(-c2ccnc3c2CC(C(=O)Nc2cccc(NS(C)(=O)=O)c2)O3)c1 (centres undefined) do in these assays?
TRAIL sens C8: 76*

What do the screens show for `Cc1cc(-c2ccccc2)nc(Nc2nc3c(C)cccc3c(=O)[nH]2)n1`?
TRAIL sens C8: 71*

How did Cc1ccc(C(=O)Nc2ccc3nc(C)sc3c2)s1 do in these assays?
TRAIL sens C8: 16; FLuc inhib CS: 25; PPC-1+TRAIL kill: 29; FLuc stim CS: 0.7

Results for Cc1ncsc1C(=O)Nc1nc2c(s1)CCCC2 ?
TRAIL sens C8: 13; FLuc inhib CS: 45; PPC-1+TRAIL kill: 17; FLuc stim CS: 0.5

Results for C#CCOCCOCCOCCNc1nc(N2CCN(C(=O)CCCCCCCCCCNC(=O)[C@H](CCC(=O)O)n3cc(CCCCCN)nn3)CC2)nc(N2CCN(C(=O)CCCCCCCCCCNC(=O)[C@@H]([C@H](C)O)n3cc(C)nn3)CC2)n1 ?
TRAIL sens C8: -7

What do the screens show for `COc1cc(C)c(COc2ncnc3ccccc23)cc1OC`?
TRAIL sens C8: -4

How did CCOC(=O)N1N=C(c2ccccc2)CC1(O)C(F)(F)F (centres undefined) do in these assays?
TRAIL sens C8: 4; FLuc inhib CS: 9; PPC-1+TRAIL kill: 17; FLuc stim CS: 0.9

How did O=C(COc1ccc(Cl)cc1)Nc1ncc([N+](=O)[O-])s1 do in these assays?
TRAIL sens C8: 32; FLuc inhib CS: 59*; PPC-1+TRAIL kill: 36; FLuc stim CS: 0.4

How did O=C(Nc1cc(Cl)ccc1-n1cncn1)c1cc(F)c(F)c(F)c1F do in these assays?
TRAIL sens C8: 3

What do the screens show for `CC(C)c1onc(C(=O)N2CCCCCC2)c1[N+](=O)[O-]`?
TRAIL sens C8: 3; FLuc inhib CS: -4; PPC-1+TRAIL kill: 3; FLuc stim CS: 1

Results for Cc1ccc(Nc2nc(N)c3ccccc3n2)cc1C ?
TRAIL sens C8: 79*

What do the screens show for `Cc1occc1C(=O)NN1C(=O)C2C3CCC(O3)C2C1=O` (centres undefined)?
TRAIL sens C8: 1; FLuc inhib CS: -2; PPC-1+TRAIL kill: 6; FLuc stim CS: 1

What do the screens show for `CC1CCCCC1NC(=O)CN1CCC(NC(=O)C(C)(C)C)CC1` (centres undefined)?
TRAIL sens C8: -13

Results for CN(NC1CC(=O)N(c2ccccc2)C1=O)c1ccccc1 (centres undefined) ?
TRAIL sens C8: 1; FLuc inhib CS: 6; PPC-1+TRAIL kill: -17; FLuc stim CS: 0.9

Results for Cc1cc(C(=O)Cn2nc(C(=O)O)c3ccccc3c2=O)c(C)n1-c1ccc(F)cc1 ?
TRAIL sens C8: 33; FLuc inhib CS: 76*; PPC-1+TRAIL kill: 57*; FLuc stim CS: 0.2

What do the screens show for `Cc1csc(NC(=O)/C=C/c2ccc3c(c2)OCO3)n1`?
TRAIL sens C8: 71*; FLuc inhib CS: 77*; PPC-1+TRAIL kill: 57*; FLuc stim CS: 0.2

How did COc1ccc(CNC(=O)c2sc(=O)n(Cc3ccccc3OC)c2C)cc1 do in these assays?
TRAIL sens C8: -7

What do the screens show for `CCOC(=O)CSc1ncnc2c1cnn2-c1ccccc1`?
TRAIL sens C8: -8; FLuc inhib CS: 16; PPC-1+TRAIL kill: 18; FLuc stim CS: 0.8

How did O=C(N/N=C/c1cccc(NC(=O)c2ccc(Cl)cc2)c1)c1ccc(O)cc1 do in these assays?
TRAIL sens C8: 61*; PPC-1+TRAIL kill: 30

What do the screens show for `CCCCN1CCCCC1(C)C(=O)NCc1ccc2c(c1)OCO2` (centres undefined)?
TRAIL sens C8: 12

What do the screens show for `CN1C=CC(=C2C(=O)c3ccccc3C2=O)C=C1`?
FLuc inhib CS: 75*; PPC-1+TRAIL kill: 46; FLuc stim CS: 0.2

Results for CCc1sc(C(=O)Nc2ccc3c(c2)OCCO3)cc1Br ?
TRAIL sens C8: 50*

Results for Cc1ccc(/C=C2\Sc3ccccc3C2=O)s1 ?
TRAIL sens C8: 8; FLuc inhib CS: 87*; PPC-1+TRAIL kill: 11; FLuc stim CS: 0.1

How did COc1ccccc1/C=C1\Cc2ccccc2C1=O do in these assays?
TRAIL sens C8: 5; PPC-1+TRAIL kill: 11

Results for CCOC(=O)/C(C#N)=C\c1cc(C)n(-c2ccccc2)c1C ?
TRAIL sens C8: 43; FLuc inhib CS: 76*; PPC-1+TRAIL kill: 38; FLuc stim CS: 0.2

What do the screens show for `Clc1ccc(OCc2nn3c(C4CCCCC4)nnc3s2)cc1`?
TRAIL sens C8: 57*; FLuc inhib CS: -7; PPC-1+TRAIL kill: 7; FLuc stim CS: 1.1

How did S=c1nc[nH]c2c1ncn2C1CCCO1 (centres undefined) do in these assays?
TRAIL sens C8: 73*; PPC-1+TRAIL kill: 31

How did CCCCCCCCC(c1nc2ccccc2[nH]1)N1CCN=C1c1cc2ccccc2[nH]1 (centres undefined) do in these assays?
TRAIL sens C8: 87*

How did Cn1c(=O)c2c(ncn2CC(COCc2ccccc2)OCc2ccccc2)n(C)c1=O (centres undefined) do in these assays?
TRAIL sens C8: 25; PPC-1+TRAIL kill: 3

What do the screens show for `O=c1c(/C=N/N2CCOCC2)c(C(F)(F)F)[nH]n1-c1ccccc1`?
TRAIL sens C8: -5; FLuc inhib CS: 1; PPC-1+TRAIL kill: 16; FLuc stim CS: 1

Results for O=C(/C=C/c1cccc(F)c1)OCC(=O)N1CCCc2ccccc21 ?
TRAIL sens C8: -9

How did COc1ccc(/C=N/c2c(-c3ccc(OC)cc3)nc3n2CCS3)cc1 do in these assays?
TRAIL sens C8: 18; FLuc inhib CS: 59*; PPC-1+TRAIL kill: -7; FLuc stim CS: 0.4

How did O/N=C1\CC/C(=N\O)c2nn(-c3ccccc3Cl)nc21 do in these assays?
TRAIL sens C8: -6; FLuc inhib CS: -8; PPC-1+TRAIL kill: 12; FLuc stim CS: 1.1

What do the screens show for `COc1ccc(C)cc1-n1nnnc1SCC(=O)NC1CCS(=O)(=O)C1` (centres undefined)?
TRAIL sens C8: -7

What do the screens show for `CCN1CCc2nc(NC(=O)c3ccccc3)sc2C1`?
TRAIL sens C8: 50*; FLuc inhib CS: 46; PPC-1+TRAIL kill: 49; FLuc stim CS: 0.5

What do the screens show for `Cc1ccc(C(=O)Nc2ncc(Cc3ccc(F)cc3)s2)o1`?
TRAIL sens C8: 25; FLuc inhib CS: 62*; PPC-1+TRAIL kill: 33; FLuc stim CS: 0.4
